Drawing on ChEMBL document CHEMBL4765399, “Design, synthesis, and biological evaluation of 5-((8-methoxy-2-methylquinolin-4-yl)amino)-1H-indole-2-carbohydrazide derivatives as novel Nur77 modulators” (Eur J Med Chem, 2020), this text covers Activity, inhibition and inhibition in vivo for one compound.

As usually defined, the inhibition in vivo is the share of the control response that was lost under treatment.

Active and inactive are the calls of the source. No cut-off for these calls is given here.

Assay [1] has as its target T1, Nuclear receptor subfamily 4immunitygroup A member 1 (Homo sapiens, UniProt P22736). Kind of assay: Modulation of Nur77 in human HepG2 cells assessed as induction of mitochondrial translocation at 2 uM incubated for 6 hrs by Mito-tracker based confocal microscopy. To be noted: Mitochondria, filed as modulator. Summed up: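 HepG2 cells given 2.0 µM for 6 h, then stained with anti-Nur77 antibody plus Mito-tracker. Cells fixed in 4% paraformaldehyde for 20 min, permeabilized with 0.1% Triton X-100, blocked with 5% BSA. Anti-Nur77 (1:500) for 1 h, then FITC- or Cy3-conjugated anti-rabbit IgG for 1 h. Imaged by confocal microscopy.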

In assay [2] the test system is HepG2. Description: Induction of apoptosis in human HepG2 cells assessed as late apoptotic cells at 2 uM incubated for 12 hrs by Annexin V-FITC/PI staining based flow cytometry (reference value: 1.1 to 2.75%). In kind it is functional.
For assay [3], the system named is QGY-7703. Kind of assay: Inhibition of colony formation in human QGY-7703 cells at 2 uM incubated for 24 hrs measured after cell culturing for 15 days in normal medium by crystal violet staining based assay. The assay is classed as functional. Conditions: time 16.0 day. The procedure, abridged:
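500 HepG2, QGY-7703 or SMMC-7721 cells per well allowed to attach 24 h, exposed to DMSO or 2.0 µM for 24 h, then grown 15 days in plain medium. Colonies fixed 30 min in 4% paraformaldehyde, stained 15 min with 0.1% crystal violet, photographed and counted.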

Assay [4] deals with HepG2. Kind of assay: Induction of apoptosis in human HepG2 cells transfected with shRNA assessed as late apoptotic cells at 2 uM incubated for 12 hrs by Annexin V-FITC/PI staining based flow cytometry (reference value: 2.18%). The assay is classed as functional. For orientation: Flow cytometry measures light scatter and fluorescence of single cells or particles in a stream.

In assay [5] the test system is HepG2. Kind of assay: Induction of apoptosis in human HepG2 cells transfected with shRNA assessed as necrotic cells at 2 uM incubated for 12 hrs by Annexin V-FITC/PI staining based flow cytometry (reference value: 0.15%). The assay is classed as functional.
Assay [6] concerns HepG2. Description: Induction of apoptosis in human HepG2 cells assessed as early apoptotic cells at 2 uM incubated for 12 hrs by Annexin V-FITC/PI staining based flow cytometry (reference value: 3.99 to 5.35%). In kind it is functional.
The test system of assay [7] is HepG2. Description: Antitumor activity against human HepG2 cells xenografted in BALB/c mouse assessed as tumor growth inhibition at 20 mg/kg/day, ip administered for 15 days. To be noted: 360 h, time 15 day. The assay is classed as functional. The procedure, abridged:
(§1)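 Subcutaneous flank xenograft of 5×10^6 HepG2 cells in 4-week-old male Balb/c nude mice. At about 100 mm³, 15 mice were randomized into three groups: vehicle, 10 or 20 mg/kg i.p. daily for 15 days. Tumor size was measured every day, and tumors were excised and weighed at the end.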

For assay [8], the system named is HepG2. Description: Antitumor activity against human HepG2 cells xenografted in BALB/c mouse assessed as tumor weight at 20 mg/kg/day, ip administered for 15 days (reference value: 0.86 +/- 0.18 g). In kind it is functional. Conditions: dose 10 mg/kg/day; time 15 day; in the assay text read “10 mg/kg/day” for “20 mg/kg/day”. The procedure, abridged:
as §1

Assay [9] has as its system SMMC-7721. Kind of assay: Induction of endoplasmic reticulum stress in human SMMC-7721 cells assessed as increase in CHOP protein expression incubated for 12 hrs by Western blot analysis. In kind it is functional, cell-based. To be noted: dose 0.5-2 µM. The procedure, abridged:
(§2)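 HepG2, QGY-7703 and SMMC-7721 treated with graded concentrations for 12 h. Lysed in RIPA with inhibitors; 40-80 µg protein separated by SDS-PAGE, blotted to nitrocellulose, blocked 1 h in 5% milk, primary antibodies overnight (LC3, Beclin1, Bip, CHOP, TRB3), HRP secondaries, chemiluminescence.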

The test system of assay [10] is HepG2. Kind of assay: Induction of apoptosis in human HepG2 cells assessed as live cells at 2 uM incubated for 12 hrs by Annexin V-FITC/PI staining based flow cytometry (reference value: 90.7 to 94%). In kind it is functional.
Assay [11] has as its system HepG2. Description: Induction of endoplasmic reticulum stress in Nur77 […] human HepG2 cells assessed as bip protein expression at 2 uM incubated for 6 to 12 hrs by Western blot analysis. To be noted: time 6-12 hrs. In kind it is functional, cell-based. The procedure, abridged: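 HepG2 and shNur77 HepG2 exposed to DMSO or 2.0 µM for 6 and 12 h; lysates immunoblotted for TRB3, Bip, CHOP and Nur77 (SDS-PAGE, nitrocellulose, overnight primary antibodies, HRP secondary, chemiluminescence).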

The target of assay [12] is T1, Nuclear receptor subfamily 4immunitygroup A member 1. Description: Modulation of Nur77 in human HepG2 cells assessed as induction of nuclear […] pretreated with nuclear export inhibitor, LMB followed by incubation with compound for 12 hrs by fluorescence microscopic analysis. The assay is classed as cell-based.
Assay [13] deals with HepG2. Description: Induction of endoplasmic reticulum stress in human HepG2 cells assessed as increase in PDI protein expression at 2 uM incubated for 6 hrs by confocal microsocopic analysis. The assay is classed as functional, cell-based. Summed up: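 HepG2, or HepG2 plus shNur77 HepG2, treated with 2.0 µM for 6 h, fixed in 4% paraformaldehyde 20 min, permeabilised 0.1% Triton X-100, blocked in 5% BSA, stained with PDI antibody and imaged by confocal fluorescence microscopy.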

Assay [14] deals with HepG2. Kind of assay: Induction of apoptosis in human HepG2 cells assessed as necrotic cells at 1 uM incubated for 12 hrs by Annexin V-FITC/PI staining based flow cytometry (reference value: 0.068%). In kind it is functional.
The subject of assay [15] is HepG2. Kind of assay: Disruption of mitochondrial membrane potential in human HepG2 cells assessed as green fluorescence intensity at 2 uM incubated for 12 hrs by JC-1 staining based flow cytometry (reference value: 41669 units). The assay is classed as functional.
In assay [16] the test system is HepG2. Kind of assay: Antitumor activity against human HepG2 cells xenografted in BALB/c mouse assessed as induction of ER stress by measuring increase in CHOP level in tumor tissue at 10 to 20 mg/kg/day, ip administered for 15 days by immunohistochemical analysis. To be noted: dose 10-20 mg/kg/day, time 15.0 day. In kind it is functional, organism-based. Summed up:
(§3)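 HepG2 cells (5×10^6) injected subcutaneously into flanks of 4-week-old male Balb/c nude mice. At about 100 mm³, 15 mice were randomized to vehicle, 10 or 20 mg/kg i.p. once daily for 15 days. Tumors were then excised for immunostaining of paraffin sections (5 μm) or for western blot.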

Assay [17] concerns HepG2. Kind of assay: Antitumor activity against human HepG2 cells xenografted in BALB/c mouse assessed as reduction in PCNA expression in tumor tissue at 10 to 20 mg/kg/day, ip for 15 days by western blot analysis. The assay is classed as functional, organism-based. Conditions: dose 10-20 mg/kg/day, time 15.0 day. The procedure, abridged: as §3
(In general: Xenograft models place foreign cells or tissue in a host animal.)

Assay [18] has as its system QGY-7703. Kind of assay: Induction of endoplasmic reticulum stress in human QGY-7703 cells assessed as increase in TRB3 protein expression incubated for 12 hrs by Western blot analysis. In kind it is functional, cell-based. To be noted: dose 0.5-2 µM. Summed up:
as §2
For orientation: Immunoblotting shows a protein as a band on a membrane.

For assay [19], the target named is T1, Nuclear receptor subfamily 4immunitygroup A member 1. Kind of assay: Binding affinity to Nur77 ligand binding domain (unknown origin) assessed as fast association/dissociation kinetics by surface plasmon resonance analysis. To be noted: filed as modulator. Summed up: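 SPR with Nur77-LBD, analyte injected at a series of concentrations; KD (equilibrium dissociation constant) and association/dissociation kinetics derived from the sensorgrams.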

Assay [20] deals with QGY-7703. Kind of assay: Induction of autophagy in human QGY-7703 cells assessed as increase in Beclin 1 expression measured after 12 hrs by Western blot analysis. In kind it is functional, cell-based. To be noted: dose 0.5-2 µM. Summed up: as §2
Assay [21] relates to SMMC-7721. Description: Antiproliferative activity against human SMMC-7721 cells assessed as reduction in cell viability at 2 uM by MTT assay. In kind it is functional, cell-based. To be noted: time 12-48 hrs, TDE = time-dependent effect. Summed up:
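Cells treated with 2.0 µM over a time course; viability read by MTT. HepG2, SMMC-7721 kept in DMEM, QGY-7703 in RPMI 1640, with 10% FBS at 37 °C and 5% CO2.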

T1 sequence (P22736 whole entry): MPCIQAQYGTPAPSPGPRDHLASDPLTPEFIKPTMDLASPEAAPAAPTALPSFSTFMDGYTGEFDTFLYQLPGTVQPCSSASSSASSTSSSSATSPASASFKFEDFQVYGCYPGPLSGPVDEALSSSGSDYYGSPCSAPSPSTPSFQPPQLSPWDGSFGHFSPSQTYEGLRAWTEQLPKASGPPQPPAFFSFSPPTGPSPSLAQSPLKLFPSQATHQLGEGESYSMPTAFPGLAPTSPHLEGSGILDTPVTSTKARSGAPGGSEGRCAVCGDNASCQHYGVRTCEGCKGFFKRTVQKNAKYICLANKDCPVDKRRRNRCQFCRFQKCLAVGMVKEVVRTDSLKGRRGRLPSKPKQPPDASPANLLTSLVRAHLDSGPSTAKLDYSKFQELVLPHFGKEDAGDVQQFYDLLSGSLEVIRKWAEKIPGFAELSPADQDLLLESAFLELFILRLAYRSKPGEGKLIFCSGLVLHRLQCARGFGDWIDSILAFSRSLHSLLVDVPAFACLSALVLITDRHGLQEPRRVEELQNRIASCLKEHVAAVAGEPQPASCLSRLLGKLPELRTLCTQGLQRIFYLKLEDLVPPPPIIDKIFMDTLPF

On to `COc1cccc2c(Nc3ccc4[nH]c(C(=O)N/N=C/c5ccc(SC)cc5)cc4c3)cc(C)nc12`, for which the result in [1], in assay [13], in [16], in [17] and in assay [19] was Active. For the same compound, the Activity is 55.6% in assay [2]; 23% in assay [4]; 0.16% in assay [5]; 13% in assay [6]; 0.5 g in assay [8]; “Dose-dependent effect” in assay [9]. Also, the Activity in assay [10] was 8.8%; in assay [14], 0.41%; in assay [15], 71731 U; in assay [18], “Dose-dependent effect”; in assay [20], “Dose-dependent effect”; in assay [21] it was “Tde”. For the same compound, the inhibition result in assay [3] was “Active”. Also, the inhibition in vivo at 20 mg/kg/day in [7] was determined as 62.4%. The result in [11] and in assay [12] was inactive.
